Assay [1] is described as follows: inhibitors of TNFa-induced NFkB p65 translocation, primary screen, imaging, HUVEC, MLSMR starter and 10KST1 sets (AID 438).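 For inhibition: signal is the nuclear over cytoplasmic p65 intensity ratio per well.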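 Note: compound added about 3h40 before a 20 min TNFalpha stimulation.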 The conditions noted are these: HUVEC TNFa-induced p65 nuclear translocation; cell count: measured here: nuclei count (cytotoxicity indicator), at 2.08 µM; inhibition: at 2 µM, stronger effect = higher value, 0% TNFa-plus-vehicle, 100% no-TNFa wells.
The nature of assay [2]: reduction of polyQ htt aggregates in cells – imaging, exon1htt(103Q)mCFP cells, high-content imaging, primary screen (AID 483;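 active = visual image review flags a hit and inhibition of aggregation exceeds 20%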;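 note: compound exposure lasted 3 days before fixation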;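 for nuclei count: percent of the per-plate median nuclei count of sample wells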). As to conditions: exon1htt(103Q)mCFP cell line, aggregate imaging, at 2 µM; inhibition of aggregation: stronger effect = higher value; nuclei count: measured here: cell count, toxicity.
Assay [3] is described as follows: endothelial E-selectin expression blockers – imaging, HUVEC, immunofluorescence, MLSMR starter and 10KST1 sets, primary screen (AID 487;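 active = visually confirmed hit in the image check and inhibition above 20%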;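 for inhibition: signal is fraction of cell area covered by stained E-selectin grains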;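 for nuclei count: 100% = median nuclei count of all wells on the same plate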). As to conditions: HUVEC TNFalpha-induced E-selectin immunofluorescence imaging, at 2 µM; inhibition: stronger effect = higher value; nuclei count: measured here: cell number, toxicity.
Assay [4] concerns the target Voltage-gated potassium channel subunit beta-2 (Rattus norvegicus) (UniProt P62483). The experiment in a line: inhibitors of rat Kvbeta2 reductase activity – biochemical, NADPH fluorescence, primary screen (AID 622;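 active = fluorescence slope higher than the sample average by over 3 SD, cut at about -0.22 in these data, passing the limit was not always enough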;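 note: slope of raw intensity against log time taken from 70 to 1610 s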). The conditions noted are these: recombinant KvBeta, 4-cyanobenzaldehyde reduction, at 10 µM, stronger effect = higher value.
For assay [5] the target is unchanged. The experiment in a line: enhancers of rat Kvbeta2 NADPH turnover – biochemical, NADPH fluorescence, primary screen (AID 623;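 active = NADPH fluorescence slope more negative than the mean of all samples by about 3 SD, 99.7% confidence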;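 note: fluorescence intensity change per second fitted from 20 to 320 s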). As to conditions: Recombinant KvBeta, NADPH fluorescence decrease slope, 10 min; at 10 µM; stronger effect = lower value.
For assay [6], the target named is Muscarinic acetylcholine receptor M4 (Homo sapiens) (UniProt P08173). In words: M4-linked GIRK flux change, two-sided – cell-based, HEK293 M4/GIRK, thallium flux, BTC-AM, M4 allosteric agonist project, primary screen (AID 625;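 active = fluorescence slope after compound addition differing from the mean of all tested samples at 99.7% confidence, mostly higher but some lower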;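 note: thallium influx through GIRK channels coupled to M4 in HEK293 cells with BTC-AM dye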). As to conditions: at 10 µM, actives lie on both sides. In outline:
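Material – HEK293 cells with M4 receptor and GIRK channels · Buffer or medium – pH 7.3 thallium assay buffer · Doses – one dose, 10 µM final · Timing – cells overnight at 37 °C, BTC-AM loading 1 h, reads 2 min total · Measured by – kinetic fluorescence with BTC-AM dye · Controls – carbachol and DMSO controls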

Assay [7] is described as follows: blockers of RIG-like receptor reporter activation – cell-based, Sendai virus stimulus, luciferase, 10K MLSCN set, TLR/RLR signaling modifier project, primary screen (AID 602276;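 active = inhibition at or above 50% at 10 µM; inactive = inhibition below 50%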;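 note: firefly luciferase from ISG56 promoter only with Renilla not read in this screen; 0% = Sendai virus plus DMSO and 100% = medium plus DMSO without virus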). As to conditions: HEK293 RL24 IRF3 luciferase reporter, at 10 µM, stronger effect = higher value. For orientation: A reporter such as luciferase makes a cellular process visible.
The nature of assay [8]: TLR3 IRF3 reporter activation blockers – cell-based, poly I:C stimulus, luciferase, 10K MLSCN set, primary screen (AID 602277;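 active = inhibition of the reporter signal at or above 50%; inactive = inhibition below 50%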). As to conditions: HEK293-TLR3 RL24 IRF3 luciferase reporter, at 10 µM, stronger effect = higher value.

Calls of active or inactive are those of the source.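 Rule for the calls, unless noted: active = inhibition above 20% together with a positive visual image hit; inconclusive = visual image hit but inhibition not above 20%; inactive = no visual image hit.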

These results are taken from PubChem BioAssay.

Chain of Voltage-gated potassium channel subunit beta-2 (Rattus norvegicus) (P62483 whole entry, looked up): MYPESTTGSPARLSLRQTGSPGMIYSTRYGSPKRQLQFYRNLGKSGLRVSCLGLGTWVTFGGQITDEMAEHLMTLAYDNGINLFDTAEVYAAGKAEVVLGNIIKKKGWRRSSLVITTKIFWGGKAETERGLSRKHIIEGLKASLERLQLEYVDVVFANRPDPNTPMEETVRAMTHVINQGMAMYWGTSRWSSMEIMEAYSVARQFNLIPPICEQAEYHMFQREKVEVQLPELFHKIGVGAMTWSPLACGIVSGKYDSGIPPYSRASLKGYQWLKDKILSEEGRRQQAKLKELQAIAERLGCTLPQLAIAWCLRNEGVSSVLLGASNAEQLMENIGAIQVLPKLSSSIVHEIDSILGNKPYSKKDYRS
Chain of Muscarinic acetylcholine receptor M4 (Homo sapiens) (P08173 whole entry, looked up): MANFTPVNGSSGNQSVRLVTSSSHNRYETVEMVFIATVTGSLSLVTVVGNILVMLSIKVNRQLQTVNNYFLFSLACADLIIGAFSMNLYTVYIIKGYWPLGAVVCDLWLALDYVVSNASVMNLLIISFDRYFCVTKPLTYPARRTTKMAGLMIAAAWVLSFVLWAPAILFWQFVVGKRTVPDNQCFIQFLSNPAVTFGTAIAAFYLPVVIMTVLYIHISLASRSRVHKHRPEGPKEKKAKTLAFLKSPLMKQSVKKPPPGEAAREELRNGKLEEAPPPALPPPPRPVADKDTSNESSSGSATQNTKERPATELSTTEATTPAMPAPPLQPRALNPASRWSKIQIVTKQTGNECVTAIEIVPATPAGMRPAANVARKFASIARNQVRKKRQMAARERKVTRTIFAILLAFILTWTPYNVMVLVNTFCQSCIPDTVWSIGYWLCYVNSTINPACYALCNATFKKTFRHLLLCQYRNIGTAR

Regarding `COC(=O)CCCCCNc1ccc(C(=O)OC)cc1N`, the cell count in assay [1] was 292. For the same compound, the inhibition (in general, the drop in the measured response relative to a control, in per cent) is 7.7% (inactive) in assay [1], -71.5% (inactive) in assay [3], 6.15% (inactive) in assay [7] and 18.3% (inactive) in assay [8]. Besides, the inhibition of aggregation in assay [2] is 12.1% (inactive). Also, the nuclei count in assay [2] is 92.9%; in assay [3], 122%. Also, the fluorescence slope in assay [4] is -0.341 (inactive); in assay [6] it was 0.00505 (inactive). For the same compound, the NADPH fluorescence slope in assay [5] is -6.2e-05 (inactive).

Consider `COc1ccc(S(=O)(=O)NC(CC(=O)NCc2ccco2)c2ccco2)cc1` (centres undefined), for which, in assay [1], the cell count came out at 621. Moreover, the inhibition was 8.2% (inactive) in assay [1], -67.3% (inactive) in assay [3], 19.3% (inactive) in assay [7] and 20.6% (inactive) in assay [8]. Further, in assay [2], the inhibition of aggregation was 0.5% (inactive). In addition, the nuclei count was 114% in assay [2] and 97.1% in assay [3]. The figures for the fluorescence slope in assay [4] and in assay [6] were -0.566 (inactive) and 0.00653 (inactive), respectively. The NADPH fluorescence slope in assay [5] is -3e-05 (inactive).

For `O=C(CN1C(=O)CCSc2ccccc21)Nc1ccc2c(c1)OCO2`, in assay [1], the cell count was determined as 700. Moreover, the inhibition in assay [1] is -1.6% (inactive); in assay [3], -215% (inactive); in assay [7], 12.5% (inactive); in assay [8] it was 23.4% (inactive). Also, the inhibition of aggregation in assay [2] was 31.4% (inactive). In addition, the nuclei count in assay [2] worked out at 91.2%; in assay [3], 111%. Moreover, the results for the fluorescence slope in assay [4] and in assay [6] were -0.474 (inactive) and 0.00631 (inactive), respectively. Also, the NADPH fluorescence slope in assay [5] is -2.4e-05 (inactive).

As to `COCCNC(=O)C(C)OC(=O)c1nsc(Cl)c1Cl` (centres undefined), the cell count in assay [1] stood at 551. Also, the inhibition was -8.3% (inactive) in assay [1], -45.1% (inactive) in assay [3], -6.04% (inactive) in assay [7] and -22% (inactive) in assay [8]. In assay [2], the inhibition of aggregation is 0.5% (inactive). Besides, the results for the nuclei count in assay [2] and in assay [3] were 101% and 115%, respectively. Besides, the fluorescence slope was -0.317 (inactive) in assay [4] and 0.00545 (inactive) in assay [6]. The NADPH fluorescence slope in assay [5] is 1e-05 (inactive).

In the case of `CC(C(=O)N1c2ccc(F)cc2CCC1C)N1C(=O)c2ccccc2C1=O` (centres undefined), in assay [1], the cell count came to 490. Besides, the inhibition in assay [1] is 5% (inactive); in assay [3], -158% (inactive); in assay [7] it was 10.8% (inactive); in assay [8] it was 11.7% (inactive). Besides, in assay [2], the inhibition of aggregation was 1.1% (inactive). Further, the figures for the nuclei count in assay [2] and in assay [3] were 118% and 138%, respectively. Further, the fluorescence slope in assay [4] is -0.452 (inactive); in assay [6], 0.00501 (inactive). The NADPH fluorescence slope in assay [5] was -4.6e-05 (inactive).

In the case of `CCOc1ccc(N(CC(=O)NCC2CCCO2)S(=O)(=O)c2ccc(OC)c(OC)c2)cc1` (centres undefined), in assay [1], the cell count came out at 326. Besides, the inhibition in assay [1] is 3.5% (inactive); in assay [3], -47% (inactive); in assay [7] it was 10.6% (inactive); in assay [8], 18.4% (inactive). Also, the inhibition of aggregation in assay [2] is -10.6% (inactive). Besides, the nuclei count in assay [2] was found to be 107%; in assay [3] it was 112%. The fluorescence slope in assay [4] is -0.572 (inactive); in assay [6], 0.00351 (inactive). In addition, in assay [5], the NADPH fluorescence slope was -3.5e-05 (inactive).

Consider `CCOC(=O)N1CCN(C(=O)c2ccc(N3C(=O)CCC3=O)cc2)CC1`, for which the cell count in assay [1] amounted to 503. For the same compound, the inhibition in assay [1] was -1.2% (inactive); in assay [3], 15.8% (inactive); in assay [7], -5.15% (inactive); in assay [8], 18.1% (inactive). For the same compound, in assay [2], the inhibition of aggregation was 0.2% (inactive). Besides, the nuclei count in assay [2] was 108%; in assay [3], 68.3%. The fluorescence slope was -0.266 (inactive) in assay [4] and 0.00679 (inactive) in assay [6]. For the same compound, the NADPH fluorescence slope in assay [5] is -2.7e-05 (inactive).

With `CC1(C)C2CCC1(CS(=O)(=O)NCc1ccc(C(=O)O)cc1)C(=O)C2` (centres undefined), the cell count in assay [1] was 517. For the same compound, the inhibition was -16.3% (inactive) in assay [1], 46.1% (inactive) in assay [3], 36.1% (inactive) in assay [7] and 30.6% (inactive) in assay [8]. Moreover, the inhibition of aggregation in assay [2] was 1.1% (inactive). In addition, the nuclei count in assay [2] was 90.1%; in assay [3] it was 100%. Moreover, the fluorescence slope in assay [4] was -0.606 (inactive); in assay [6] it was 0.00724 (inactive). In assay [5], the NADPH fluorescence slope was 2.9e-05 (inactive).

`Cn1cccc1C1NC(=O)c2c(sc3c2CCC(C(C)(C)C)C3)N1` (centres undefined): the cell count in assay [1] came to 495. Also, the inhibition in assay [1] is 1.7% (inactive); in assay [3] it was -107% (inactive); in assay [7], -3.95% (inactive); in assay [8], -48.7% (inactive). In assay [2], the inhibition of aggregation was -10.6% (inactive). For the same compound, the nuclei count in assay [2] was 93%; in assay [3], 127%. The fluorescence slope in assay [4] was -0.19 (inactive); in assay [6], 0.00584 (inactive). Further, the NADPH fluorescence slope in assay [5] is -1.5e-05 (inactive).

For the compound `COc1ccc(N2CCN(C(=O)CN3C(=O)C4CC=CCC4C3=O)CC2)cc1` (centres undefined), the cell count in assay [1] was 693. Besides, the inhibition was 9.7% (inactive) in assay [1], 55.9% (inactive) in assay [3], -11% (inactive) in assay [7] and -14.6% (inactive) in assay [8]. Also, in assay [2], the inhibition of aggregation was 11% (inactive). Also, the nuclei count came to 108% in assay [2] and 90.3% in assay [3]. Also, the fluorescence slope in assay [4] was -0.575 (inactive); in assay [6] it was 0.00533 (inactive). In addition, the NADPH fluorescence slope in assay [5] was 3.5e-05 (inactive).

For `CCCn1c(NC(=O)C2COc3ccccc3O2)nc2ccccc21` (centres undefined), the cell count in assay [1] was determined as 496. Also, the inhibition was 1% (inactive) in assay [1], -56% (inactive) in assay [3], 15.8% (inactive) in assay [7] and 17.5% (inactive) in assay [8]. Moreover, the inhibition of aggregation in assay [2] is -4.8% (inactive). Further, the values for the nuclei count in assay [2] and in assay [3] were 98.3% and 102%, respectively. For the same compound, the fluorescence slope is -0.467 (inactive) in assay [4] and 0.00578 (inactive) in assay [6]. For the same compound, the NADPH fluorescence slope in assay [5] was 0.000114 (inactive).

Regarding `COc1ccc(C(=O)N(Cc2ccco2)C(C(=O)NC2CCCC2)c2ccc(O)cc2)cc1OC` (centres undefined), in assay [1], the cell count was determined as 653. Also, the inhibition in assay [1] is -2.4% (inactive); in assay [3], 14.6% (inactive); in assay [7], 10.7% (inactive); in assay [8] it was 12.6% (inactive). Further, in assay [2], the inhibition of aggregation was -3.3% (inactive). Moreover, the nuclei count in assay [2] is 104%; in assay [3], 103%. Also, the fluorescence slope in assay [4] is -0.54 (inactive); in assay [6] it was 0.00452 (inactive). Also, in assay [5], the NADPH fluorescence slope is -4.9e-05 (inactive).

For `Cc1ccc2nsnc2c1S(=O)(=O)N1CCN(Cc2ccc3c(c2)OCO3)CC1`, the cell count in assay [1] was found to be 486. Further, the inhibition in assay [1] is -13.1% (inactive); in assay [3], -9.8% (inactive); in assay [7], 12.5% (inactive); in assay [8] it was 27.7% (inactive). The inhibition of aggregation in assay [2] was -11.5% (inactive). Moreover, the figures for the nuclei count in assay [2] and in assay [3] were 108% and 83.9%, respectively. For the same compound, the fluorescence slope in assay [4] is -0.468 (inactive); in assay [6], 0.00415 (inactive). Moreover, the NADPH fluorescence slope in assay [5] was -4.9e-05 (inactive).

`O=C(CN1C(=O)c2cccc3cccc1c23)NCC1CCCO1` (centres undefined): in assay [1], the cell count was 356. Also, the inhibition was 20.1% (inactive) in assay [1], -58% (inactive) in assay [3], -5.13% (inactive) in assay [7] and -11.1% (inactive) in assay [8]. Moreover, the inhibition of aggregation in assay [2] was 13.2% (inactive). For the same compound, the nuclei count turned out to be 79.5% in assay [2] and 102% in assay [3]. In addition, the values for the fluorescence slope in assay [4] and in assay [6] were -0.433 (inactive) and 0.00404 (inactive), respectively. Moreover, in assay [5], the NADPH fluorescence slope is -4.9e-05 (inactive).
